IDH1 mut inh – IDH1 R132H (human) inhibition | O75874 | IDH1 R132H reductase, diaphorase/resazurin fluorescence, 60 min | inhibition, % at 10 µM | hit rate 0.18% among 70,000 | AID 624101; in the data active = inhibition above about 34%; inconclusive = no clear call, values can overlap the other calls; inactive = below about 11%;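 also: 0% = DMSO and 100% = no enzyme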
Target sequence (O75874 whole entry R132H): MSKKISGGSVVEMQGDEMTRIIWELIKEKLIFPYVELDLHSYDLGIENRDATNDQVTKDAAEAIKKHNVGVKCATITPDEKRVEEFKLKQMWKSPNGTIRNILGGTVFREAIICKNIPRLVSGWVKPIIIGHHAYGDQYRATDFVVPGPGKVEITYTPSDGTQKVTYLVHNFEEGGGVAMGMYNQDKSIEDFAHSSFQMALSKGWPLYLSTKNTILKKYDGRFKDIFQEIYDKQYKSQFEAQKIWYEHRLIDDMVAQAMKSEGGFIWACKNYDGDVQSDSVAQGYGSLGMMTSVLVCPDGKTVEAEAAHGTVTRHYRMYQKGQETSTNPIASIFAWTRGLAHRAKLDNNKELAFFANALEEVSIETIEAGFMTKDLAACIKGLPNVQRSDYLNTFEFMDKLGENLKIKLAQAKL
T cruzi growth-1 – T. cruzi proliferation inhibition. T. cruzi beta-gal in NIH3T3, GalScreen luminescence, 90 h. inhibition, % at 8.34 µM. hit rate 5.9% among 77,000;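 active = mean inhibition above about 93%, with at least 55% of replicates each passing it, limit read from the data, passing the limit was not always enough; inconclusive = only one of those two conditions holds; inactive = neither condition holds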
KDM4C inh – blocks human GASC-1 (KDM4C) demethylase activity; Q9H3R0; GST-KDM4C 2-372, H3K9me3 peptide, LANCE TR-FRET; inhibition, % at 12.5 µM; hit rate 0.15% among 96,000;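 active = mean replicate inhibition above about 25%, with at least 55% of replicates also reaching it, limit read from the data, passing the limit was not always enough; inconclusive = only one of those two conditions met; inactive = neither condition met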
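Compound: one test concentration per compound; Material: GST-GASC-1 enzyme fragment 2-372; Amount: GASC-1 enzyme at 10 nM final in reaction; Also added: H3K9me3 peptide substrate, Fe(II), 2-oxoglutarate; Technique: LANCE TR-FRET; Times: 30 min demethylation and 1 h detection at room temperature.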
T cruzi growth-2 – Trypanosoma cruzi proliferation inhibition | shares compounds with T cruzi growth-1 | T. cruzi beta-gal in NIH3T3, GalScreen luminescence, 90 h | inhibition, % at 8.35 µM | hit rate 72% among 5,600 | AID 651739;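 active = mean replicate inhibition above about 95% and at least 55% of replicates individually reaching it, limit read from the data; inconclusive = only one of the two criteria is met; inactive = neither criterion is met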
T cruzi growth-3 – blocks T. cruzi growth in NIH3T3 host cells | inhibition, % at 2.09 µM | T. cruzi beta-gal in NIH3T3, GalScreen luminescence, 90 h | hit rate 21% among 5,600 | shares compounds with T cruzi growth-1;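 active = mean inhibition above about 95%, with at least 55% of replicates also reaching it, limit read from the data; inconclusive = meets just one of the two conditions; inactive = meets neither condition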;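 also: plate controls were neutral control median for no effect and positive control median for full effect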
3T3 cytotox – kills mouse NIH/3T3 fibroblasts. shares compounds with T cruzi growth-1. NIH/3T3 viability, CellTiter-Glo ATP luminescence, 90 h. cytotoxicity (signal decrease), % at 8.35 µM. hit rate 14% among 5,600. AID 651742;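 active = mean signal decrease across replicates above about 35% based on untreated-well scatter, with enough replicates individually passing, limit read from the data; inconclusive = no rule stated though some were filed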;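 also: 0% = median of neutral control wells and 100% = median of positive control wells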
NIH3T3 tox 2 – kills mouse NIH/3T3 fibroblasts. inhibition, % at 24.9 µM. shares compounds with T cruzi growth-1. NIH/3T3 viability, CellTiter-Glo ATP luminescence, 90 h. hit rate 56% among 5,600;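 active = mean loss of cell viability signal at or above a set limit, and enough replicates individually reaching it; inconclusive = meets only the mean limit or only the replicate share; inactive = meets neither condition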;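 also: 0% = median of neutral control wells and 100% = median of positive control wells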
The depositor's hits bear a star; ? = inconclusive; / = no result shown. This excerpt belongs to a sample that is enriched for hits.

SMILES	IDH1 mut inh	T cruzi growth-1	KDM4C inh	T cruzi growth-2	T cruzi growth-3	3T3 cytotox	NIH3T3 tox 2
COc1ccc(CNC(=O)C[C@@H]2CC[C@H](NS(=O)(=O)c3cccc(OC)c3)[C@H](CO)O2)cc1	0	/	-1	/	/	/	/
C[C@@H]1CN([C@H](C)CO)C(=O)c2cc(NC(=O)c3ccccc3)ccc2O[C@@H](C)CCCCO[C@H]1CN(C)C(=O)Nc1ccc(F)cc1	/	70	0	/	/	/	/
COc1ccccc1C#Cc1ccc2c(c1)O[C@H](CN(C)Cc1cncnc1)[C@@H](C)CN([C@@H](C)CO)S2(=O)=O	0	117	2	/	/	/	/
CC(=O)N(C)C[C@@H]1Oc2ncc(-c3cccc(F)c3)cc2C(=O)N([C@@H](C)CO)C[C@@H]1C	-1	5	1	/	/	/	/
COc1ccc(NC(=O)Nc2ccc3c(c2)C(=O)N([C@H](C)CO)C[C@@H](C)[C@H](CN(C)Cc2ccc(Cl)c(Cl)c2)OCCCC[C@H](C)O3)cc1	/	121*	-2	93	107*	9	17
CCc1cnc(N2[C@H](C#N)[C@H](c3ccc(C#CCC4CCCC4)cc3)[C@@H]2CO)s1	/	98*	-3	91	114*	-9	?
C[C@H](CO)N1C[C@H](C)[C@@H](CN(C)Cc2ccc(-c3ccccc3)cc2)Oc2c(NC(=O)c3nc4ccccc4s3)cccc2C1=O	/	?	-2	105*	87	15	12
CC(C)C#Cc1ccc2c(c1)O[C@H](CN(C)C(=O)C1CCCCC1)[C@@H](C)CN([C@@H](C)CO)S2(=O)=O	/	?	-3	95*	82	7	106*
C[C@H](CO)N1C[C@H](C)[C@H](CN(C)C(=O)Nc2ccc(C(F)(F)F)cc2)Oc2c(NC(=O)Nc3ccc4c(c3)OCO4)cccc2C1=O	0	91	-1	/	/	/	/
OC[C@@H]1[C@H](c2ccc(C#Cc3ccccc3)cc2)[C@H]2CN(CC3CCOCC3)CCCCN12	/	117*	0	100*	88	23	105*
C[C@H](CO)N1C[C@H](C)[C@@H](CN(C)Cc2ccc(Oc3ccccc3)cc2)Oc2ccc(NC(=O)Cc3ccccc3)cc2C1=O	1	?	2	78	83	7	89*
O=C(c1ccccc1F)N1C[C@H]2[C@@H](c3ccccc31)[C@@H](CO)N2C(=O)c1ccccc1	/	13	0	/	/	/	/
CN(C)CC#Cc1ccc([C@H]2[C@H](CO)N3CCCCN(C(=O)C4CC4)C[C@@H]23)cc1	/	35	/	/	/	/	/
COc1ccc(S(=O)(=O)N(C)C[C@H]2OCCCC[C@@H](C)Oc3ccc(NS(C)(=O)=O)cc3C(=O)N([C@@H](C)CO)C[C@@H]2C)cc1	/	-112	1	/	/	/	/
C[C@@H]1CN([C@H](C)CO)C(=O)c2cc(C3=CCCC3)cnc2O[C@H]1CN(C)Cc1cccnc1	0	/	1	/	/	/	/
CCNC(=O)[C@@H]1[C@@H](CO)[C@@H]2Cn3c(ccc(C4=CCCCC4)c3=O)[C@@H]2N1Cc1ccc2c(c1)OCO2	/	/	3	/	/	/	/
CC(C)(O)C#Cc1ccc([C@@H]2[C@H]3CN(C(=O)c4ccc(F)cc4)CCCCN3[C@H]2CO)cc1	/	-3	1	/	/	/	/
CCCNC(=O)[C@H]1[C@H](CO)[C@H]2Cn3c(ccc(-c4ccccc4)c3=O)[C@H]2N1C(=O)C1CC1	/	/	-1	/	/	/	/
C[C@H]1CN([C@@H](C)CO)S(=O)(=O)c2ccc(-c3ccccc3)cc2O[C@@H]1CN(C)C(=O)C1CCCCC1	4	86	-2	/	/	/	/
CCC(=O)N1CCCCN2[C@H](C1)[C@H](c1ccc(-c3cccnc3)cc1)[C@@H]2CO	/	113*	-1	34	0	6	-9
C[C@H]1CN([C@@H](C)CO)C(=O)c2cccc(NS(=O)(=O)c3ccc(Cl)cc3)c2O[C@@H]1CN(C)C(=O)Nc1ccccc1	/	19	0	/	/	/	/
Cc1noc(C)c1S(=O)(=O)N(C)C[C@@H]1OCCCC[C@@H](C)Oc2ccc(NC(=O)Nc3ccc(C(F)(F)F)cc3)cc2C(=O)N([C@@H](C)CO)C[C@@H]1C	/	86	-1	/	/	/	/
C[C@@H]1CCCCO[C@H](CN(C)C(=O)Nc2ccc(C(F)(F)F)cc2)[C@@H](C)CN([C@@H](C)CO)C(=O)c2cc(NC(=O)Cc3ccccc3)ccc2O1	2	?	-1	101*	114*	2	?
O=C(NCc1ccco1)c1ccc2c(c1)C(=O)N(CC1CCCO1)C2=O (stereo not given)	0	/	/	/	/	/	/
